Experimental data taken from ChEMBL document CHEMBL1131003, “Nonsymmetric P2/P2' cyclic urea HIV protease inhibitors. Structure-activity relationship, bioavailability, and resistance profile of monoindazole-substituted P2 analogues” (J Med Chem, 1998).

molecular target: Human immunodeficiency virus type 1 protease (Human immunodeficiency virus 1, UniProt Q72874); experiment: Inhibitory activity against HIV protease; settings: not given
How it was run: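 Ki for HIV protease, measured by cleavage of a fluorescent substrate with HPLC analysis, following the earlier method.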

SMILES	Ki [nM]
O=C(Cc1cccs1)c1cccc(CN2C(=O)N(Cc3ccc4[nH]ncc4c3)[C@H](Cc3ccccc3)[C@H](O)[C@@H](O)[C@H]2Cc2ccccc2)c1	0.23
O=C1N(Cc2ccc3[nH]ncc3c2)[C@H](CCc2ccccc2)[C@@H](O)[C@@H](Cc2ccccc2)N1Cc1ccc2[nH]ncc2c1	0.023
O=C(Nc1ccccn1)c1cccc(CN2C(=O)N(Cc3ccc4[nH]ncc4c3)[C@H](Cc3ccccc3)[C@H](O)[C@@H](O)[C@H]2Cc2ccccc2)c1	0.051
Cc1ccc(NC(=O)c2cccc(CN3C(=O)N(Cc4ccc5[nH]ncc5c4)[C@H](Cc4ccccc4)[C@H](O)[C@@H](O)[C@H]3Cc3ccccc3)c2)nc1	0.048
COC(=O)Cc1cccc(CN2C(=O)N(Cc3ccc4[nH]ncc4c3)[C@H](Cc3ccccc3)[C@H](O)[C@@H](O)[C@H]2Cc2ccccc2)c1	0.11
O=C(Cn1cncn1)c1cccc(CN2C(=O)N(Cc3ccc4[nH]ncc4c3)[C@H](Cc3ccccc3)[C@H](O)[C@@H](O)[C@H]2Cc2ccccc2)c1	0.022
O=C(Cn1ccnn1)c1cccc(CN2C(=O)N(Cc3ccc4[nH]ncc4c3)[C@H](Cc3ccccc3)[C@H](O)[C@@H](O)[C@H]2Cc2ccccc2)c1	0.021
O=C1N(Cc2ccc(F)c(NCc3nc4ccccc4[nH]3)c2)[C@H](Cc2ccccc2)[C@H](O)[C@@H](O)[C@@H](Cc2ccccc2)N1Cc1ccc2[nH]ncc2c1	0.028
NC(=O)c1cc(CN2C(=O)N(Cc3ccc4[nH]ncc4c3)[C@H](Cc3ccccc3)[C@H](O)[C@@H](O)[C@H]2Cc2ccccc2)ccc1F	0.018
O=C1N(Cc2cccc(O)c2)[C@H](Cc2ccccc2)[C@H](O)[C@@H](O)[C@@H](Cc2ccccc2)N1Cc1ccc2[nH]ncc2c1	0.045
Nc1cc(CN2C(=O)N(Cc3ccc4[nH]ncc4c3)[C@H](Cc3ccccc3)[C@H](O)[C@@H](O)[C@H]2Cc2ccccc2)ccc1F	0.018
Nc1ccc(CN2C(=O)N(Cc3ccc4[nH]ncc4c3)[C@H](Cc3ccccc3)[C@H](O)[C@@H](O)[C@H]2Cc2ccccc2)cc1F	0.036

tested on: MT2; experiment: Antiviral potency evaluated by measuring accumulation of viral RNA transcripts 3 days after infection of MT-2 cells with HIV-1 RF; type: functional; settings: Homo sapiens, MT2, 72 h

SMILES	IC90 [nM]
NC(=O)c1cccc(CN2C(=O)N(Cc3cccc(C(N)=O)c3)[C@H](Cc3ccccc3)[C@H](O)[C@H]2CCc2ccccc2)c1	35
N=C(NO)c1cccc(CN2C(=O)N(Cc3cccc(/C(N)=N/O)c3)[C@H](CCc3ccccc3)[C@@H](O)[C@H]2Cc2ccccc2)c1	49
O=C1N[C@H](Cc2ccccc2)[C@H](O)[C@@H](O)[C@@H](Cc2ccccc2)N1Cc1ccc2[nH]ncc2c1	550
CNC(=O)c1cccc(CN2C(=O)N(Cc3cccc(C(=O)NC)c3)[C@H](Cc3ccccc3)[C@H](O)[C@@H](O)[C@H]2Cc2ccccc2)c1	81
NC(=O)c1cccc(CN2C(=O)N(Cc3cccc(C(N)=O)c3)[C@H](Cc3ccccc3)[C@H](O)[C@@H](O)[C@H]2Cc2ccccc2)c1	709
O=C(Nc1nc2ccccc2[nH]1)c1cccc(CN2C(=O)N(Cc3cccc(C(=O)Nc4nc5ccccc5[nH]4)c3)[C@H](Cc3ccccc3)[C@H](O)[C@@H](O)[C@H]2Cc2ccccc2)c1	5.1
O=C(Nc1nccs1)c1cccc(CN2C(=O)N(Cc3cccc(C(=O)Nc4nccs4)c3)[C@H](Cc3ccccc3)[C@H](O)[C@@H](O)[C@H]2Cc2ccccc2)c1	4.2
O=C1N(Cc2ccc3[nH]ncc3c2)[C@H](Cc2ccccc2)[C@H](O)[C@@H](O)[C@@H](Cc2ccccc2)N1Cc1ccc2[nH]ncc2c1	7
O=C(Cc1cccs1)c1cccc(CN2C(=O)N(Cc3ccc4[nH]ncc4c3)[C@H](Cc3ccccc3)[C@H](O)[C@@H](O)[C@H]2Cc2ccccc2)c1	18
O=C1N(Cc2ccc3[nH]ncc3c2)[C@H](CCc2ccccc2)[C@@H](O)[C@@H](Cc2ccccc2)N1Cc1ccc2[nH]ncc2c1	6
O=C(Nc1ccccn1)c1cccc(CN2C(=O)N(Cc3ccc4[nH]ncc4c3)[C@H](Cc3ccccc3)[C@H](O)[C@@H](O)[C@H]2Cc2ccccc2)c1	5
Cc1ccc(NC(=O)c2cccc(CN3C(=O)N(Cc4ccc5[nH]ncc5c4)[C@H](Cc4ccccc4)[C@H](O)[C@@H](O)[C@H]3Cc3ccccc3)c2)nc1	4
COC(=O)Cc1cccc(CN2C(=O)N(Cc3ccc4[nH]ncc4c3)[C@H](Cc3ccccc3)[C@H](O)[C@@H](O)[C@H]2Cc2ccccc2)c1	32
O=C(Cn1cncn1)c1cccc(CN2C(=O)N(Cc3ccc4[nH]ncc4c3)[C@H](Cc3ccccc3)[C@H](O)[C@@H](O)[C@H]2Cc2ccccc2)c1	51
O=C(Cn1ccnn1)c1cccc(CN2C(=O)N(Cc3ccc4[nH]ncc4c3)[C@H](Cc3ccccc3)[C@H](O)[C@@H](O)[C@H]2Cc2ccccc2)c1	30
CCNC(=O)c1cccc(CN2C(=O)N(Cc3cccc(C(=O)NCC)c3)[C@H](Cc3ccccc3)[C@H](O)[C@@H](O)[C@H]2Cc2ccccc2)c1	138
O=C1N(Cc2ccc(F)c(NCc3nc4ccccc4[nH]3)c2)[C@H](Cc2ccccc2)[C@H](O)[C@@H](O)[C@@H](Cc2ccccc2)N1Cc1ccc2[nH]ncc2c1	30
NC(=O)c1cc(CN2C(=O)N(Cc3ccc4[nH]ncc4c3)[C@H](Cc3ccccc3)[C@H](O)[C@@H](O)[C@H]2Cc2ccccc2)ccc1F	14
O=C1N(Cc2cccc(O)c2)[C@H](Cc2ccccc2)[C@H](O)[C@@H](O)[C@@H](Cc2ccccc2)N1Cc1ccc2[nH]ncc2c1	36
O=C(Nc1ccccn1)c1cccc(CN2C(=O)N(Cc3cccc(C(=O)Nc4ccccn4)c3)[C@H](Cc3ccccc3)[C@H](O)[C@@H](O)[C@H]2Cc2ccccc2)c1	2.8
Nc1cc(CN2C(=O)N(Cc3ccc4[nH]ncc4c3)[C@H](Cc3ccccc3)[C@H](O)[C@@H](O)[C@H]2Cc2ccccc2)ccc1F	14
O=C1N(Cc2ccc3ccccc3c2)[C@H](Cc2ccccc2)[C@H](O)[C@@H](O)[C@@H](Cc2ccccc2)N1Cc1ccc2ccccc2c1	3900
Nc1ccc(CN2C(=O)N(Cc3ccc4[nH]ncc4c3)[C@H](Cc3ccccc3)[C@H](O)[C@@H](O)[C@H]2Cc2ccccc2)cc1F	7

tested on: not listed separately; experiment: Peak plasma concentration was measured in dogs; type: ADME, organism-based, Canis lupus familiaris; settings: dog

SMILES	Cmax [µM]
Cc1ccc(NC(=O)c2cccc(CN3C(=O)N(Cc4ccc5[nH]ncc5c4)[C@H](Cc4ccccc4)[C@H](O)[C@@H](O)[C@H]3Cc3ccccc3)c2)nc1	< 0.05
O=C(Cn1cncn1)c1cccc(CN2C(=O)N(Cc3ccc4[nH]ncc4c3)[C@H](Cc3ccccc3)[C@H](O)[C@@H](O)[C@H]2Cc2ccccc2)c1	0.15
